# Screening results (PubChem)
# In the library only some 2.6% were active in any assay of this set; here they are far more common.
# ABHD5-PLIN5 inh: blocks binding of human ABHD5 to perilipin-5; Q00G26+Q8WTS1; actives 0.78% (n = 360,000); inhibition, % at 4 µM; Split G. princeps luciferase complementation, luminescence, 4 h; AID 602281;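 active = inhibition above the mean inhibition across every tested compound plus 3 SD, cut at about 22% in these data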;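 also: 0% = DMSO only wells and the 100% control is not disclosed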
# HCV core dimer: blocks dimerization of HCV core protein; TR-FRET GST/Flag-core106 dimerization, 1536-well; inhibition, % at 5 µM; actives 0.33% (n = 300,000); AID 1899;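 active = inhibition above the mean of all tested compounds plus 3 SD, set per screening campaign, cut at about 45% in these data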
#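 Test system: GST/Flag-tagged HCV core106 proteins; Medium: KF-containing HEPES buffer, pH 7.45, DTT, CHAPS, BSA; Times: compound-protein-antibody incubation 4 h at 22.5 °C; Detection: TR-FRET 671 and 617 nm emission; Benchmarks: wells lacking GST-core106 and wells with excess unlabelled core106.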
# rCAG binder: molecules binding r(CAG) RNA repeats | inhibition, % at 3 µM | actives 1.3% (n = 370,000) | r(CAG) RNA repeat, TO-PRO-1 dye displacement fluorescence;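 active = inhibition above the plate cutoff, the mean of all test compounds on that plate plus 3 SD, cut at about 35% in these data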;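 also: 0% = DMSO alone and 100% = 100 µM mitoxantrone as full dye displacement; higher means more dye released from RNA so lower well fluorescence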
# NadD inh: blocks S. aureus nicotinate mononucleotide adenylyltransferase | purified NadD enzyme, colorimetric absorbance read-out | inhibition, % at 20 µM | actives 0.78% (n = 360,000); in the data active = inhibition above about 26%
# NadD inh conf: NadD (S. aureus) inhibition, single concentration confirmation; actives 13% (n = 2,000); shares compounds with NadD inh; purified S. aureus NadD, colorimetric enzyme assay; inhibition, % at 20 µM; AID 624309; in the data active = inhibition mostly above about 42%, no sharp cut-off; inactive = mostly below about 42%
# Active calls of the source: *; . = not tested or not shown.
SMILES,ABHD5-PLIN5 inh,HCV core dimer,rCAG binder,NadD inh,NadD inh conf
COC(=O)c1ccc(COc2ccccc2/C=C(\C#N)C(=O)Nc2ccc(C)cc2)cc1,1,6,-2,-7,.
Cc1ccc(-n2nc3c(c2NC(=O)c2ccc(Br)o2)CSC3)c(C)c1,-3,17,25,85*,62*
COc1ccc(/C=N/N=C2/NC(=O)C(CC(=O)O)S2)cc1OCc1ccc(Cl)cc1Cl (centres undefined),-1,18,28,36*,31
O=C(Nc1ccc(F)cc1)c1nc2c(nnn2Cc2cccc3ccccc23)c(=O)[nH]1,7,18,22,33*,20
COc1cc(C2c3c(c(C)c(C)oc3=O)Oc3c(C)c(C)oc(=O)c32)ccc1OS(=O)(=O)c1ccc(C)cc1,-1,.,8,32*,2
N#C/C(=C\c1cccc2ccccc12)c1nn(-c2ccccc2)c(N)c1C#N,.,10,.,.,.
C/C=C\C=C/C(=O)Nc1cccc(C2=NOC3(C2)C[C@@H](C(N)=O)N(C(=O)COc2ccc(Cl)cc2)C3)c1 (some centres undefined),0,25,13,38*,62*
CCn1c(SC)nnc1C1CCCN(CC(=O)Nc2ccccc2N2CCOCC2)C1 (centres undefined),0,-5,-4,-1,.
COC(=O)[C@H](C(C)C)N(Cc1cn(Cc2ccccc2)nn1)S(=O)(=O)c1ccc(F)cc1Br,.,.,1,.,.
O=C(NCc1ccccc1)c1cccc2c1C(=O)c1ccc(/C=C/c3ccccc3)cc1S2(=O)=O,-15,.,8,34*,-6
COc1ccc(/C=N/NC(=O)c2nc(Cl)c(Cl)c(N)c2Cl)cc1COc1ccccc1F,4,57*,10,30*,7
N#Cc1c(N2CCN(c3ccc(F)cc3)CC2)nc(N)c2c(N)nc3c(c12)CC(=O)N3C1CC1,2,.,34,44*,15
COc1ccc(Sc2cccc3c2S(=O)(=O)N([C@H](C)c2ccccc2)C[C@@H](COCc2ccccc2)O3)cc1OC,.,.,9,.,.
CCN=C1NC(c2cccc(F)c2)C(C(=O)OC)=C(C)N1Cc1ccccc1C(F)(F)F (centres undefined),.,.,2,.,.
COc1cccc(N(C(=O)Cn2nnc(-c3cccs3)n2)C(C(=O)NC2CCCCC2)c2ccncc2)c1 (centres undefined),5,3,-2,33*,5
COc1ccc(/C=C/C(=O)NC(=S)Nc2ccc(S(=O)(=O)Nc3cc(OC)ncn3)cc2)cc1,-2,.,17,54*,35
Cc1nn(-c2ccccc2)c(Cl)c1/C=N/Nc1ccc(Cl)c(C(=O)O)c1,-5,2,26,-1,.
COc1ccc2nc3sc(C(=O)NCCCN4CCc5ccccc5C4)cc3cc2c1,10,-13,13,30*,9
NS(=O)(=O)c1cccc(NC(=O)CN2CCc3ccccc32)c1,4,11,10,38*,-4
CCCCCCCCCCCCCCCC[n+]1ccc(C(N)=O)cc1,21,-15,9,29*,-5
CCOc1ccc(-c2cc(C(=O)Nc3ccc4c(c3)OCCO4)c3ccccc3n2)cc1,-2,21,9,33*,15
C#CCN(C[C@H]1[C@H](OC(=O)NCc2ccccc2)[C@H](OC(=O)NCc2ccccc2)C[C@H]2C(=O)N(c3ccccc3)C(=O)[C@@H]12)S(=O)(=O)c1ccc(C)cc1,-2,.,20,35*,48*
CNCc1cc(C)n(-c2cc(S(=O)(=O)N3CCOCC3)ccc2N2CCCC2)c1C,-3,.,12,5,.
CC(COc1ccc([N+](=O)[O-])cc1Cl)CN1CCC(C(O)(c2ccccc2)c2ccccc2)CC1 (centres undefined),.,.,4,.,.
CSc1ccc(C=NNc2ccc(S(=O)(=O)Nc3ccccc3C(=O)O)cc2[N+](=O)[O-])cc1,2,.,17,41*,21
C=CCn1c(C)c(C(C)=O)cc(NC(=O)c2ccccc2)c1=O,-1,2,-2,-4,.
COc1ncc(-c2ccc(N3C(c4ccsc4)=Cc4ccc(F)cc4C3CC(=O)c3ccco3)cc2)cn1 (centres undefined),2,.,13,35*,10
